Screens (PubChem BioAssay)
An excerpt weighted towards active compounds, which were near 2.1% of everything screened.
b-catenin transl – alters nuclear translocation of beta-catenin in HeLa cells; 0.3% of 190,000 active; nuclear translocation activity, % at 5 µM; immunofluorescence imaging;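 active = nuclear translocation activity above 50% at 5 µM, with a well cell count of 50 or more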;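 note: per-cell ratio of nuclear to cytoplasmic median beta-catenin stain intensity; plate controls were DMSO negative control for no effect and GSK-3 inhibitor IX positive control for full effect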
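System: Human HeLa cells, endogenous beta-catenin | Compound dosing: 5 µM primary, 0.02–20 µM confirmation | Timing: 24 h compound exposure at 37°C, 5% CO2 | Measured by: Fluorescence imaging of beta-catenin antibody stain plus DAPI | Read-out basis: % activation of per-cell nuclear versus cytoplasmic median beta-catenin signal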
Ba/F3 V617F tox – lowers viability of Ba/F3 cells expressing EpoR and JAK2V617F | inhibition, % at 5.6 µM | 1.1% of 220,000 active | ATP luminescence | AID 1446;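 active = inhibition above the campaign mean plus 3 SD over all tested compounds, cut at about 24% in these data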;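 note: cytokine-independent growth of Ba/F3 cells driven by EpoR plus mutant JAK2; 0% = DMSO-treated cells and 100% = JAK inhibitor I control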
MT stabilizer – microtubule stabilization, imaging screen | 0.83% of 200,000 active | HeLa tubulin immunostaining HCS, 24 h; share of cells brighter than vehicle mean+2SD | % tubulin-high responders, % at 10 µM | AID 2205;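 active = plate Z-score above 3 for both tubulin-high and condensed-nucleus cell shares, with cell loss under 80%, at 10 µM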;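 note: anti alpha tubulin signal scored within the nucleus-defined area of each cell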
BaF3 parental – reduces parental Ba/F3 cell viability, JAK2V617F counter-screen. CellTiter-Glo ATP luminescence. inhibition, % at 5.6 µM. 1.1% of 220,000 active. AID 1486;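 active = inhibition above a per-campaign cutoff, the mean inhibition of all tested compounds plus 3 SD, cut at about 27% in these data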;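 note: 0% = DMSO wells and 100% = JAK Inhibitor I control wells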
KLF5 inhibitor – suppresses KLF5 promoter-driven expression. AID 1700. DLD-1 KLF5 promoter-luciferase reporter, luminescence. inhibition, % at 5 µM. 0.23% of 290,000 active;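 active = inhibition above a per-plate limit of that plate's mean compound inhibition plus 3 SD, cut at about 60% in these data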;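 note: 0% = DMSO wells and 100% = LY294002 at 200 µM; higher means less KLF5 promoter-driven luciferase light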
IEC-6 cytotox – counter-screen for KLF5 inhibitors: cytotoxicity in IEC-6 cells | IEC-6 cytotoxicity, luminescence viability | 0.78% of 290,000 active | inhibition, % at 5 µM;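 note: 0% = plate median of test compound wells and 100% = cytotoxic reference compound wells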
IEC-6 tox confirm – confirmation of cytotoxic compounds in rat IEC-6 intestinal epithelial cells | shares compounds with IEC-6 cytotox | IEC-6 rat intestinal epithelial viability, luminescence | inhibition, % at 5 µM | 63% of 1,900 active | AID 1907;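 note: 0% = vehicle and 100% = reference cytotoxic drug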
An asterisk follows results filed as active; · = no result shown. Cut-off read from the data, not from the text of the source, unless noted: active = inhibition above about 22%; inactive = the rest.

SMILES | b-catenin transl | Ba/F3 V617F tox | MT stabilizer | BaF3 parental | KLF5 inhibitor | IEC-6 cytotox | IEC-6 tox confirm
CC(=O)Nc1ccc2nc(NC(=O)c3ccc([N+](=O)[O-])o3)sc2c1 | · | · | · | · | -32 | 56* | 13
COc1ccc(NC(=O)c2ccc3c(=O)n(-c4ccc(OC)cc4OC)c(=S)[nH]c3c2)cc1 | -1 | -2 | 7 | 2 | -24 | -1 | ·
COc1cc(C)ccc1OCCCON1C(=O)CCC1=O | · | 5 | 1 | 9 | -5 | 2 | ·
CCOc1ccc(C(C)=O)cc1COc1cccnc1[N+](=O)[O-] | · | · | · | · | 31 | 28* | 24*
CCCC(=O)N=C1SC2CS(=O)(=O)CC2N1c1ccc(-c2nc3ccc(C)cc3s2)cc1 (centres undefined) | 1 | -2 | 6 | 5 | -108 | -2 | ·
CCn1cc(C(=O)N2CCc3ccccc32)c(=O)c2cc(S(=O)(=O)N(C)C3CCCCC3)ccc21 | -6 | 0 | 4 | -1 | 12 | -16 | ·
CCNc1ccc(C(=O)OCC)cc1NC(=O)c1cccc(N(C)C)c1 | 26 | 82* | 38* | 77* | 57 | 64* | 58*
Cc1nnc(N/N=C/c2ccc(-c3ccccc3F)o2)n1N | -2 | 5 | 3 | 8 | -98 | 102* | 5
COc1cc(/C=C/c2nc3ccccc3c(=O)[nH]2)cc(OC)c1OC | · | · | · | · | 32 | 61* | 71*
COc1ccc(OC)c(C2=NOC(C(=O)NCCN3CCOCC3)C2)c1 (centres undefined) | -1 | 3 | 2 | 3 | -38 | 2 | ·
Cc1cc(NC(=O)CSc2nnc3c(C)cc4c(C)ccc(C)c4n23)no1 | 94* | 2 | 57* | 10 | 52 | 55* | 22
CCOC(=O)CSc1ncnc2c(C(=O)OCC)c3n(c12)CCC3 | 1 | -4 | 2 | 2 | -22 | 4 | ·
Cc1ccc(O)c(CCc2ccc(O)cc2)n1 | -1 | -6 | 2 | 5 | -13 | -10 | ·
O=C(Cc1ccc(Cl)cc1)Nc1cc(S(=O)(=O)N2CCOCC2)ccc1N1CCCC1 | -2 | 1 | 3 | -2 | -4 | -7 | ·
CCCCCCCCn1c2c(c(=N)c3ccccc31)CCC2 | 4 | 99* | 6 | 82* | 55 | 40* | 37*
CCc1ccc(-n2cc(-c3ccc(F)cc3)[n+]3c2SCCC3)cc1 | 1 | 83* | 4 | 74* | -3 | 28* | 26*
CC(=O)/C(C#N)=C1\NC(=O)C(Cc2cc(Cl)ccc2Cl)S1 (centres undefined) | 0 | -2 | · | 5 | 24 | 74* | 47*
COc1ccc(Nc2nc(N)c(C(=O)c3ccc(F)cc3)s2)cc1 | · | · | · | · | 48 | 74* | 57*
CCn1c2ccccc2c2cc(NC(=O)COc3ccccc3OC)ccc21 | 30 | 4 | 11 | 10 | -13 | 13 | ·
O=c1cc(CSc2ccc(Cl)cc2)nc(-c2ccccn2)[nH]1 | · | · | · | · | 55 | 87* | 55*
Cc1ccc2c(c1)N(CC(=O)NCc1ccco1)C(=O)C(C(C)C)O2 (centres undefined) | -2 | -2 | · | -3 | -7 | -6 | ·
Cc1ccc(-n2nnnc2Sc2ccc(S(=O)(=O)NCCN(C)C)cc2[N+](=O)[O-])cc1 | 6 | 96* | 3 | 68* | 4 | 28* | 47*
COc1ccc(NC(=O)/C(Cl)=C(/Cl)S(=O)Cc2ccc(Cl)cc2)cn1 (centres undefined) | 4 | 100* | 2 | 86* | 28 | 42* | 56*
CCc1nc(C)cc2c1sc1ccccc12 | 4 | 1 | · | -1 | -28 | 2 | ·
CC(C)c1ccc(OCc2ccc(C(=O)N3CCN(c4ccccn4)CC3)cc2)cc1 | 7 | -5 | 2 | 2 | -17 | -4 | ·
COc1cccc(C(=O)N2CCN(Cc3nc(CC4CC4)no3)CC2)c1 | 0 | -2 | · | 1 | -15 | 4 | ·
CC1=NN(c2ccccc2)C(=O)C1(C)C | 0 | -3 | 3 | 1 | 0 | 2 | ·
COc1cccc(N2CCN(C(=O)c3ccc(CS(=O)c4ccc(Cl)cc4)o3)CC2)c1 (centres undefined) | · | · | · | · | 53 | 81* | 57*
CC1(c2ccccc2)NC(=O)N(N)C1=O (centres undefined) | 1 | -4 | 3 | 0 | -31 | 4 | ·
